Measurements published in PMC10203274 (Plant Communications, 2022).
Positions count from the first letter of the chain named.

Key:
NbUGT72AY1 = biological target: T1, NbUGT72AY1 (Nicotiana benthamiana, UniProt A0A8K1ZRH3); assay: UDP-Glo glycosyltransferase assay, acceptor substrate kinetics; assay type: biochemical
T1 sequence (A0A8K1ZRH3 1-477): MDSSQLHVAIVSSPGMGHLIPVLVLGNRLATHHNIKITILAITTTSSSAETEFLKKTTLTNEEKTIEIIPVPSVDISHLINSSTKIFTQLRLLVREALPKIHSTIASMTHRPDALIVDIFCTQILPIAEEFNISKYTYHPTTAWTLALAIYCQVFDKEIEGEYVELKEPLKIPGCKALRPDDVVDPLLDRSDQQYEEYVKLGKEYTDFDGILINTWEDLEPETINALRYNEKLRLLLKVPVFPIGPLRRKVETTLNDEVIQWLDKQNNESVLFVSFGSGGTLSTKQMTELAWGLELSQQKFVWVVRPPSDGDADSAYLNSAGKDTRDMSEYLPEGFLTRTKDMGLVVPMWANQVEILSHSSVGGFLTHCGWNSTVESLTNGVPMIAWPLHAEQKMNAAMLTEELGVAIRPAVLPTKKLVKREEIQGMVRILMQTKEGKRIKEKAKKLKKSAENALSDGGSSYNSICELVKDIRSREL

NbUGT72AY1-R91M = biological target: T2, NbUGT72AY1-R91M (Nicotiana benthamiana, UniProt A0A8K1ZRH3, R91M); assay: UDP-Glo glycosyltransferase assay, kinetics of mutant; assay type: biochemical
T2 sequence (A0A8K1ZRH3 1-477 R91M): T1 sequence (A0A8K1ZRH3 1-477) with R91M

NbUGT72AY1-R91A = biological target: T3, NbUGT72AY1-R91A (Nicotiana benthamiana, UniProt A0A8K1ZRH3, R91A); assay: as above; assay type: biochemical
T3 sequence (A0A8K1ZRH3 1-477 R91A): T1 sequence (A0A8K1ZRH3 1-477) with R91A

[1] = system: StUGT72AY2-chimera (Potato-Tobacco-Potato); assay: UDP-Glo glycosyltransferase assay, chimeric mutant; assay type: biochemical, Solanum tuberosum; conditions: Figure 5B and 5D
Method in brief: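 N-terminal GST-fusion enzyme expressed in E. coli BL21(DE3) pLysS (1 mM IPTG, 18°C overnight) and glutathione-eluted. Reaction: 2 μg protein, 100 μM UDP-glucose, and varied acceptor substrate (in DMSO) in 50 mM Tris-HCl pH 7.0, 30°C for 20 min. Stopped with HCl, neutralized with Trizma base, then UDP-Glo luminescence after 30 min dark. Michaelis–Menten or Hill fits from at least three repeats.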

NbUGT72AY1-R91F = biological target: T4, NbUGT72AY1-R91F (Nicotiana benthamiana, UniProt A0A8K1ZRH3, R91F); assay: UDP-Glo glycosyltransferase assay, kinetics of mutant; assay type: biochemical
T4 sequence (A0A8K1ZRH3 1-477 R91F): T1 sequence (A0A8K1ZRH3 1-477) with R91F

Alternaria alternata = conditions: in vitro and in vivo; ref Sun et al., 2014; cited from earlier work

COc1cc2ccc(=O)oc2cc1O [scopoletin]
Vi (NbUGT72AY1; Fig S14b series, wild type R91, substrate scopoletin): 4.4 ± 2.3 nmol/min/mg
Vmax (NbUGT72AY1; Figure 5A series, wild type, substrate scopoletin): 264.3 nmol/min/mg
Ki (NbUGT72AY1; Ki, Fig S14b series, wild type R91, substrate scopoletin): 10.7 ± 2.2 µM
Ki (NbUGT72AY1; substrate inhibition (Ki), as stated in the abstract): 4 µM
Ki (NbUGT72AY1-R91M): 27.3 ± 4.2 µM
Vi (NbUGT72AY1-R91M; Fig S14b, mutant R91M, substrate scopoletin): 13.1 ± 6.1 nmol/min/mg
Ki (NbUGT72AY1-R91A): 3.3 ± 0.7 µM
enzymatic activity of the chimeric mutant with the substrate [1]: inactive
Ki (NbUGT72AY1-R91F): 0.9 ± 0.3 µM
antifungal activity (Alternaria alternata): strong antifungal activity
